Source: ChEMBL document CHEMBL1153941, “Synthesis, molecular modeling, and selective inhibitory activity against human monoamine oxidases of 3-carboxamido-7-substituted coumarins” (J Med Chem, 2009)

What was measured:
[1] = biological target: T1, Amine oxidase [flavin-containing] A (Homo sapiens, UniProt P21397); assay: Inhibition of human recombinant MAOA expressed in BTI-TN-5B1-4 cells assessed as effect on H2O2 production from para-tyramine at 100 uM by fluorimetric method; format: cell-based
T1 sequence (P21397 whole entry): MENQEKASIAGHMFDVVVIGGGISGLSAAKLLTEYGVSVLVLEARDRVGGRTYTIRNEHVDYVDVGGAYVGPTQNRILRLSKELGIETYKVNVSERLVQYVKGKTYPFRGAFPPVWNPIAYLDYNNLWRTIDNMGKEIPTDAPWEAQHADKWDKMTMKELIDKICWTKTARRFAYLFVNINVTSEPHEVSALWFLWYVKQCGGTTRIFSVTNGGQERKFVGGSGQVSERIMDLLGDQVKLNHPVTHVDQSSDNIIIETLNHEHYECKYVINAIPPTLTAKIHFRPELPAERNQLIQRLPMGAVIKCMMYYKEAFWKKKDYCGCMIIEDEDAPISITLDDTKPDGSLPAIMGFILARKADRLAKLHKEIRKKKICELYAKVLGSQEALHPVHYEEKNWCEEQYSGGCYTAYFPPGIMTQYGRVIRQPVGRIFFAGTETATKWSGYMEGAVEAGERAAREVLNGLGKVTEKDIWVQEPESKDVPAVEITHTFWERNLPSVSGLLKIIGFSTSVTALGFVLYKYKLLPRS
Summary of the method: (§1)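 Enzyme and test drug were preincubated 15 min at 37 °C in 0.05 M sodium phosphate, pH 7.4. Final 1 mM p-tyramine, 200 µM Amplex Red and 1 U/mL HRP were then added. Resorufin fluorescence (ex 545/em 590 nm) was read over 15 min, minus enzyme-free background. Top concentration tested was 100 µM.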

[2] = biological target: T2, Amine oxidase [flavin-containing] B (Homo sapiens, UniProt P27338); assay: Inhibition of human recombinant MAOB expressed in BTI-TN-5B1-4 cells assessed as effect on H2O2 production from para-tyramine at 100 uM by fluorimetric method; format: cell-based; summary of the method: as §1
T2 sequence (P27338 whole entry): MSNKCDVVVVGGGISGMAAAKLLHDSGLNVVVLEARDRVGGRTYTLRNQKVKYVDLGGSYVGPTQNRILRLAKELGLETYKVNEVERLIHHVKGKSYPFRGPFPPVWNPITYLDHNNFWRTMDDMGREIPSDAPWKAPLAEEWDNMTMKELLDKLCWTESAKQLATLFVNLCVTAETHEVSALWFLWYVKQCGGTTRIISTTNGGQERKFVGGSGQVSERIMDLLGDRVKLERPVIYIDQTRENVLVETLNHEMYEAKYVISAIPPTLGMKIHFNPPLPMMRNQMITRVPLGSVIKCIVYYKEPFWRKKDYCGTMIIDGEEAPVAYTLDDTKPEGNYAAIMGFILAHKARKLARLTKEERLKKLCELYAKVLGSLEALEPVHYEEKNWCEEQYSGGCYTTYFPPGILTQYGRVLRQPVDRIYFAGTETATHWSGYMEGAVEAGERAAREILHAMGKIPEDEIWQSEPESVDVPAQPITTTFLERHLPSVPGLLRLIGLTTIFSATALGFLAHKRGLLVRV

[3] = biological target: T1, Amine oxidase [flavin-containing] A; assay: Inhibition of human recombinant MAOA expressed in BTI-TN-5B1-4 cells assessed as effect on H2O2 production from para-tyramine by fluorimetric method; format: cell-based
Homo sapiens = organism: Homo sapiens; assay: Selectivity index, ratio of IC50 for human recombinant MAOA to IC50 for human recombinant MAOB
[4] = biological target: T2, Amine oxidase [flavin-containing] B; assay: Inhibition of human recombinant MAOB expressed in BTI-TN-5B1-4 cells assessed as effect on H2O2 production from para-tyramine at 1 mM by fluorimetric method; format: cell-based
Summary of the method: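 Drugs preincubated with enzyme 15 min, 37 °C, 0.05 M sodium phosphate pH 7.4. Amplex Red 200 µM, HRP 1 U/mL, p-tyramine 1 mM (final) added. Resorufin fluorescence (ex 545/em 590 nm) read over 15 min at 37 °C, enzyme-free background subtracted.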

| SMILES | IC50 [1] | IC50 [3] [µM] | also measured |
| --- | --- | --- | --- |
| CC(C)c1ccc(NC(=O)c2cc3ccc(OCc4ccc(F)cc4)cc3oc2=O)cc1 | Not Active |  | IC50 [2]: Not Active |
| Cc1cc(C)cc(NC(=O)c2cc3ccccc3oc2=O)c1 |  | 17.6 |  |
| CSc1ccc(NC(=O)c2cc3ccccc3oc2=O)cc1 |  | 14.8 |  |
| Cc1ccc(C)c(NC(=O)c2cc3ccccc3oc2=O)c1 |  | 15.9 |  |
| O=C(NCc1ccccc1)c1cc2ccc(OCc3ccccc3)cc2oc1=O | Not Active |  |  |
| CCOC(=O)c1ccc(NC(=O)c2cc3ccccc3oc2=O)cc1 |  | 16 | IC50 [2]: Not Active; Ratio IC50 (Homo sapiens): < 0.16 |
| CCc1ccc(NC(=O)c2cc3ccccc3oc2=O)cc1 |  | 15.7 |  |
| N#Cc1c(F)c(F)c(NC(=O)c2cc3ccc(OCc4ccc(F)cc4)cc3oc2=O)c(F)c1F |  | 58.5 |  |
| Cc1ccc(NC(=O)c2cc3ccccc3oc2=O)c(C)c1 |  | 12.3 |  |
| CC(C)CNC(=O)c1cc2ccc(OCc3ccccc3)cc2oc1=O |  | 58.6 |  |
| COc1ccc(NC(=O)c2cc3ccccc3oc2=O)cc1 | Not Active |  |  |
| O=C(Nc1ccccc1)c1cc2ccccc2oc1=O |  | 13.1 |  |
| COc1ccc(NC(=O)c2cc3ccc(OCc4ccc(F)cc4)cc3oc2=O)cc1OC |  | 49.2 |  |
| COc1ccc(NC(=O)c2cc3ccccc3oc2=O)cc1OC |  | 9.45 |  |
| O=C(Nc1ccc(F)cc1)c1cc2ccccc2oc1=O |  | 13.1 |  |
| O=C(Nc1ccccc1Cc1ccccc1)c1cc2ccc(OCc3ccc(F)cc3)cc2oc1=O |  | 55.8 | IC50 [2]: Not Active; Ratio IC50 (Homo sapiens): < 0.56 |
| O=C(NCCc1ccccc1)c1cc2ccccc2oc1=O | Not Active |  | IC50 [2]: Not Active |
| COc1ccc(NC(=O)c2cc3ccc(OCc4ccccc4)cc3oc2=O)cc1OC | Not Active |  |  |
| COc1cc(NC(=O)c2cc3ccc(OCc4ccc(F)cc4)cc3oc2=O)cc(OC)c1 |  | 52.6 |  |
| N#Cc1c(F)c(F)c(NC(=O)c2cc3ccc(OCc4ccccc4)cc3oc2=O)c(F)c1F |  | 61.4 |  |

| SMILES | IC50 [1] | IC50 [3] [µM] | also measured |
| --- | --- | --- | --- |
| COc1cc(NC(=O)c2cc3ccccc3oc2=O)cc(OC)c1 |  | 61.5 |  |
| O=C(Cl)c1ccc(NC(=O)c2cc3ccccc3oc2=O)cc1 |  | 9.67 | IC50 [2]: Not Active; Ratio IC50 (Homo sapiens): < 0.1 |
| O=C(O)c1ccc(NC(=O)c2cc3ccccc3oc2=O)cc1 |  | 9.97 |  |
| O=C(NNc1ccccc1)c1cc2ccc(OCc3ccccc3)cc2oc1=O |  | 41.4 |  |
| O=C(NCc1ccccc1)c1cc2ccccc2oc1=O | Not Active |  |  |
| O=C(Nc1c(F)c(F)c(F)c(F)c1F)c1cc2ccccc2oc1=O | Not Active |  |  |
| O=C(c1cc2ccccc2oc1=O)N(c1ccccc1)c1ccccc1 | Not Active |  | IC50 [2]: Not Active |
| COc1ccc(NC(=O)c2cc3ccc(OCc4ccccc4)c(C)c3oc2=O)cc1OC |  | 48.9 |  |
| CN(C(=O)c1cc2ccc(OCc3ccccc3)cc2oc1=O)c1ccccc1 | Not Active |  |  |
| O=C(Nc1c(F)c(F)nc(F)c1F)c1cc2ccccc2oc1=O |  | 11.4 |  |
| O=C(Nc1ccccc1Cc1ccccc1)c1cc2ccc(OCc3ccccc3)cc2oc1=O |  | 51.9 |  |
| Cc1cccc(Cl)c1NC(=O)c1cc2ccccc2oc1=O | Not Active |  |  |
| CN(Cc1ccccc1)C(=O)c1cc2ccccc2oc1=O | Not Active |  | IC50 [2]: Not Active |
| O=C(NCCN1CCOCC1)c1ccc(Cl)cc1 [MOCLOBEMIDE] |  |  | IC50 [4]: Not Active |
| O=C(NC1CCCCC1)c1cc2ccccc2oc1=O | Not Active |  |  |
| CC(C)CNC(=O)c1cc2ccccc2oc1=O | Not Active |  |  |
| CC(C)NC(=O)c1cc2ccccc2oc1=O | Not Active |  |  |
| O=C(Nc1c(F)cccc1F)c1cc2ccccc2oc1=O |  | 12.8 |  |
| O=C(Nc1ccccc1Cc1ccccc1)c1cc2ccccc2oc1=O | Not Active |  |  |
| Cc1cccc(Cl)c1NC(=O)c1cc2ccc(OCc3ccc(F)cc3)cc2oc1=O |  | 59.6 |  |

| SMILES | IC50 [1] | IC50 [3] [µM] | also measured |
| --- | --- | --- | --- |
| C#CCNC(=O)c1cc2ccccc2oc1=O | Not Active |  | IC50 [2]: Not Active |
| CN(C(=O)c1cc2ccccc2oc1=O)c1ccccc1 | Not Active |  |  |
| CS(=O)(=O)c1ccc(NC(=O)c2cc3ccccc3oc2=O)cc1 |  | 9.33 |  |
| Cc1cccc(C)c1NC(=O)c1cc2ccccc2oc1=O |  | 9.79 |  |
| CC(C)c1ccc(NC(=O)c2cc3ccccc3oc2=O)cc1 |  | 15.1 |  |
| O=C(Nc1cccc(F)c1)c1cc2ccccc2oc1=O | Not Active |  |  |
| COc1cc(NC(=O)c2cc3ccc(OCc4ccccc4)cc3oc2=O)cc(OC)c1 |  | 52.9 |  |
| COc1cccc(NC(=O)c2cc3ccccc3oc2=O)c1 | Not Active |  |  |
| Cc1cccc(Cl)c1NC(=O)c1cc2ccc(OCc3ccccc3)cc2oc1=O |  | 49.7 |  |
| Cc1ccc(NC(=O)c2cc3ccccc3oc2=O)cc1 |  | 19.5 |  |
| CC(C)NC(=O)c1cc2ccc(OCc3ccccc3)cc2oc1=O |  | 63.5 | IC50 [2]: Not Active; Ratio IC50 (Homo sapiens): < 0.63 |
| Cc1cccc(NC(=O)c2cc3ccccc3oc2=O)c1C |  | 20.6 |  |
| CC(C)c1ccc(NC(=O)c2cc3ccc(OCc4ccccc4)cc3oc2=O)cc1 |  | 60.9 |  |
| N#Cc1c(F)c(F)c(NC(=O)c2cc3ccccc3oc2=O)c(F)c1F |  | 16 |  |
| NCCNC(=O)c1cc2ccccc2oc1=O | Not Active |  |  |
| O=C(Nc1ccc(O)cc1)c1cc2ccccc2oc1=O | Not Active |  |  |
| O=C(NC1CCCCC1)c1cc2ccc(OCc3ccccc3)cc2oc1=O | Not Active |  |  |
| Cc1cccc(NC(=O)c2cc3ccccc3oc2=O)c1 |  | 14.5 |  |
| O=C(Nc1cccc(C(F)(F)F)c1)c1cc2ccccc2oc1=O | Not Active |  |  |
| Cc1ccc(NC(=O)c2cc3ccccc3oc2=O)cc1C |  | 18.8 |  |
